CaV13 FRET inh = Primary screen for inhibitors of IQ motif and Ca2+-dependent inactivation inhibitor domain binding in CACNA1D, Förster resonance energy transfer in living cells, … | HEK cells, CFP/YFP FRET ICDI-IQ, plate reader, 10 min; percent FRET-ratio fall versus neutral wells | inhibition, % at 12.3 µM | 340,000 tested, 0.098% active | AID 743397;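 active = mean replicate inhibition of at least 30% and at least 1% of replicates passing that level; inconclusive = only one of the two criteria is met; inactive = neither criterion is met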;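 note: 0% = median of the neutral control wells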
RanGTP-Imp inh = inhibitors of RanGTP-importin-beta interaction, primary screen, biochemical, FRET, CFP-Ran, YFP-importin-beta, homogeneous | cell-free CFP-Ran/YFP-importin-beta FRET ratio | inhibition, % (no concentration beside the values) | 300,000 tested, 1.1% active | AID 2216;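 active = more than half of the replicate wells show a fall in the fluorescence ratio signal beyond about 16%, limit read from the data, passing the limit was not always enough; inconclusive = exactly half of the replicate wells pass the set limit; inactive = fewer than half of replicates pass the limit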;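 note: 0% = DMSO wells and 100% = Ran loaded with GDP instead of GTP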
Hck Nef HTS = blocks Nef-activated human Hck kinase | P08631 | Recombinant Hck-YEEI plus Nef, Z-Lyte FRET kinase assay | inhibition, % at 20 µM | 220,000 tested, 0.68% active | AID 463187;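 active = Hck-Nef kinase inhibition above about 50%, limit read from the data; inactive = inhibition below that limit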;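 note: 0% = DMSO with Hck plus Nef and 100% = Hck alone without Nef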
Target sequence (P08631 whole entry, looked up): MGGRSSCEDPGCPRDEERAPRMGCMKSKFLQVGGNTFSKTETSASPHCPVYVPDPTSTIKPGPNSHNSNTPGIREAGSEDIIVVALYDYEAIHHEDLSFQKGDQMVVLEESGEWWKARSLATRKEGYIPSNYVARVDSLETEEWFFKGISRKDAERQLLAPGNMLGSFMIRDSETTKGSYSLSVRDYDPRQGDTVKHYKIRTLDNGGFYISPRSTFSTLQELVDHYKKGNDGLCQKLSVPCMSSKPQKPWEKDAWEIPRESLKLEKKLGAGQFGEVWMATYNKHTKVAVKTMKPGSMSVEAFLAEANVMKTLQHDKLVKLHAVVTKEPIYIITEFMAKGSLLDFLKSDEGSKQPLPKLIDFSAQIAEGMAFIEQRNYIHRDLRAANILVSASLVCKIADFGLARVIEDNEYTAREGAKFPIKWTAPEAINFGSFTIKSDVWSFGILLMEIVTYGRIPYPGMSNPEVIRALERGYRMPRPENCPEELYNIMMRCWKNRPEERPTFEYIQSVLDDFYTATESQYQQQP
Runt-CBFb FRET = Runt domain-CBFb interaction inhibition; inhibition, % at 20 µM; 220,000 tested, 0.46% active; Cerulean-Runt/Venus-CBFb FRET ratio 530/480, 1 h;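 active = inhibition over about 50% at 20 µM in the single-dose screen, limit read from the data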;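 note: 0% = DMSO wells and 100% = excess unlabeled CBFb competitor control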
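Buffer or medium: Tris pH 7.5 buffer with BSA. Assay system: Cerulean-labeled Runt domain protein. Amount: each fluorescent fusion protein 100 nM. Read-out basis: loss of energy transfer signal. Incubation: 1 h compound exposure, room temperature. Probe or stimulus: Venus-CBFb binding partner, 100 nM. Detection: FRET, excitation 422 nm, emission at 530 and 480 nm.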
Runt-SMMHC FRET = blocks binding of human RUNX1 Runt domain to CBFb-SMMHC; Q01196+Q13951; Cerulean-Runt/Venus-CBFb-SMMHC FRET ratio 530/480, 1 h; inhibition, % at 20 µM; 220,000 tested, 0.74% active; AID 1434;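 active = mean inhibition across duplicate retests at 20 µM reaching about 50%, limit read from the data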;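 note: 0% = DMSO wells and 100% = wells with excess untagged CBFb-SMMHC; inhibitors lower the FRET ratio by blocking Runt binding to CBFb-SMMHC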
YIC FRET counter = counter-screen: alters YIC FRET probe signal | shares compounds with RanGTP-Imp inh | 1,000 tested, 40% active | Purified YIC probe, intramolecular FRET ratio YFP/CFP | IC50, µM;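 active = fitted half-maximal inhibitory concentration no more than tenfold above the top dose tested; inconclusive = flat fit with 30 to 70% activity, or poor fit; inactive = half-maximal concentration beyond tenfold above the top dose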
* marks the source's active call; other numbers are inactive results; ? = inconclusive; nt = not tested or not shown. Hits are enriched below; roughly 1.5% of the tested compounds scored in any of these assays.

SMILES | CaV13 FRET inh | RanGTP-Imp inh | Hck Nef HTS | Runt-CBFb FRET | Runt-SMMHC FRET | YIC FRET counter
CCOC(=O)C1CCCN(CCC(=O)Nc2c(C(=O)OC)[nH]c3cc(OC)ccc23)C1 (stereo unspecified) | -5.5 | -7.7 | 0.2 | 0.7 | 0.9 | nt
CC1CC1c1ccc(/C=C(\C#N)C(=O)Nc2ccc(Cl)cc2)o1 (stereo unspecified) | -5.7 | 16.1* | 2.3 | 0.1 | 1.5 | >50
O=C(N/N=C/c1coc2ccccc2c1=O)c1cc(Br)ccc1O | nt | -0.4 | nt | nt | nt | nt
COC(=O)C1=C(C)N=C2SC(C)C(=O)N2C1c1cccc(F)c1 (stereo unspecified) | -5.3 | -1.6 | -1.3 | -2.0 | -1.2 | nt
COc1cc(C(=O)NCCNc2nc3c(C)c(C)ccc3cc2C#N)cc(OC)c1OC | -2.2 | 2.2 | nt | nt | nt | nt
CCOC(=O)N1CCN(c2cc(=O)n(Cc3ccc(F)cc3)c(=O)[nH]2)CC1 | -5.1 | 25.8* | 15.1 | -2.0 | -0.6 | >50
CCN1CCN(S(=O)(=O)c2ccc3c4c(cccc24)C(=O)N3CC)CC1 | -7.0 | nt | nt | nt | nt | nt
CCCc1ccc2oc(C(=O)NCCCN3CCOCC3)c(C)c2c1 | -5.3 | 0.8 | nt | nt | nt | nt
CSc1ccc(C2CC(=O)Nc3c2c(=O)n(C)c(=O)n3C)cc1 (stereo unspecified) | -2.0 | -5.7 | 26.3 | 0.4 | 2.1 | nt
Cc1ccc(N2C(=O)C3NN=C(C(=O)OCc4ccccc4)C3C2=O)cc1 (stereo unspecified) | -2.7 | 0.3 | 4.0 | -4.0 | 4.9 | nt
Cc1cc(NC(=O)CS(=O)(=O)c2cn(Cc3cccc(F)c3)c3ccccc23)no1 | -4.6 | -0.9 | 4.0 | 1.9 | 1.8 | nt
O=C(NC1(C(=O)NC2CCCCC2)CCCCC1)c1ccccn1 | -5.3 | 3.9 | -1.1 | -0.2 | -0.1 | nt
CCOC(=O)C1CCN(c2cc(=O)n(C3CCCCC3)c(=O)[nH]2)CC1 | -5.2 | 51.1* | 0.4 | -1.5 | 3.1 | >50
COCCCNC(=O)/C(C#N)=C/c1c(N2CCN(c3ccccc3)CC2)nc2ccccn2c1=O | -0.9 | 25.7* | nt | nt | nt | 28.8*
Cc1cccc(OCC(=O)NNc2c3ccccc3nc3ccccc23)c1 | -6.4 | 32.6* | 0.8 | 10.2 | 15.1 | >50
COc1ccc(-n2c(N)c(C(=O)NCc3ccco3)c3nc4ccccc4nc32)c(OC)c1 | nt | 32.6* | 35.5 | 40.0 | 95.3* | 19.4*
O=C(Nc1cnc2ccccc2c1)c1cccnc1 | -5.6 | 5.2 | 0.7 | 3.8 | 2.0 | nt
CC(=O)O/N=C/c1c(Cl)n(C)c2ccccc12 | -5.1 | 47.8* | 7.1 | -1.2 | 3.8 | >50
CC(=O)c1sc2nc(C)c3c(c2c1N)CCCC3 | 20.3 | 31.5* | 28.6 | 43.8 | 89.8* | 14.4*
O=C(/C=C/c1ccc[nH]1)c1ccccc1 | 3.9 | 22.8* | 21.2 | 25.1 | 11.1 | 31.6*
CC(C)C(=O)NC(=S)Nc1sc2c(c1C(N)=O)CCCC2 | -2.8 | -2.2 | 12.1 | 16.9 | 3.8 | nt
O=C(O)Cn1cc(/C=C2\SC(=O)N(c3ccccc3)C2=O)c2ccccc21 | -2.1 | 24.1* | 3.7 | 14.2 | 28.6 | 38.9*
O=c1[nH]c2cc(Br)cnc2nc1/C=C(\O)c1ccc(F)cc1 | -5.7 | 17.7* | -3.2 | 21.3 | -19.2 | >50
CCn1c(=O)cc(N2CCN(Cc3ccccc3)CC2)[nH]c1=O | 5.0 | ? | nt | nt | nt | nt
COc1ccc(CN(C)CC(=O)Nc2sc3c(c2C#N)CCC3)cc1OC | -1.2 | -5.0 | 17.5 | -2.9 | -2.3 | nt
SMILES | CaV13 FRET inh | RanGTP-Imp inh | Hck Nef HTS | Runt-CBFb FRET | Runt-SMMHC FRET | YIC FRET counter
CN(C)S(=O)(=O)c1cccc(NC(=S)N/N=C/c2cccc(O)c2)c1 | -6.8 | -1.7 | 24.3 | 2.9 | 2.3 | nt
O=c1cc(N2CCN(c3ccccc3)CC2)[nH]c(=O)n1-c1ccccc1 | nt | 9.2 | 15.1 | 2.3 | -7.1 | nt
CN(C)C=NC(=O)c1cc(C(=O)c2ccc(C(C)(C)C)cc2)c[nH]1 | -17.2 | 27.3* | -7.7 | 0.4 | 1.5 | >50
O=C(/C=C/c1ccc[nH]1)c1ccc(F)cc1 | -2.5 | 28.1* | 19.4 | 27.6 | 2.7 | 24.8*
Cn1c(=O)cc(OCCCC(=O)NCc2ccccn2)c2ccccc21 | -5.8 | 22.5* | 2.4 | -6.1 | 0.1 | >50
N#C/C(=C/c1ccc(N2CCCCC2)o1)C(=O)Nc1ccc(Cl)cc1 | -13.8 | 8.2 | -1.2 | 24.0 | -42.6 | nt
CC1(C)CC(=O)C2=C(C1)c1c(ccc3ccccc13)NC2c1ccc(C(=O)O)cc1 (stereo unspecified) | -2.0 | -0.6 | nt | nt | nt | nt

Source: PubChem BioAssay
